Results as given in ChEMBL document CHEMBL1138520, “Molecular and conformational determinants of pituitary adenylate cyclase-activating polypeptide (PACAP) for activation of the PAC1 receptor” (J Med Chem, 2009).
Where a SMILES comes first, the peptide text is derived from it. [ ]: non-standard residue; d: D form. Bip = N[C@@H](Cc1ccc(-c2ccccc2)cc1)C(=O)O; 1Nal = N[C@@H](Cc1cccc2ccccc12)C(=O)O; Hyp = O=C(O)[C@@H]1C[C@@H](O)CN1

Legend:
[1] = biological target: T1, Pituitary adenylate cyclase-activating polypeptide type I receptor (Homo sapiens, UniProt P41586); experiment: Displacement of [125I]Ac-PACAP27 from human recombinant PAC1 receptor expressed in CHO cells by gamma- counter; assay type: cell-based
Target sequence in this assay (P41586 whole entry): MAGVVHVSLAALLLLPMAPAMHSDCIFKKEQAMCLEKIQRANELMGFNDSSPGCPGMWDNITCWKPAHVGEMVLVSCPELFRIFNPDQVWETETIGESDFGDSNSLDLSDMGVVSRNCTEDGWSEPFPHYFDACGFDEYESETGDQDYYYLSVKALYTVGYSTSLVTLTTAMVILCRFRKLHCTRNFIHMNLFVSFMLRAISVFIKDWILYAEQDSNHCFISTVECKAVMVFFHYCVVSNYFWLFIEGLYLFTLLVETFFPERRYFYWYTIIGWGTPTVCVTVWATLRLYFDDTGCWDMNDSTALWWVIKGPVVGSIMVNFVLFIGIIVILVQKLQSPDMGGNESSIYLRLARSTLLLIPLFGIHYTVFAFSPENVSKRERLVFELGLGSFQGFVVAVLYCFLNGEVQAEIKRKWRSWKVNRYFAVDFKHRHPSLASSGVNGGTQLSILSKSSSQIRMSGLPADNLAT

[2] = biological target: T1, Pituitary adenylate cyclase-activating polypeptide type I receptor; experiment: Agonist activity at human recombinant PAC1 receptor expressed in CHO cells assessed as PACAP38-induced calcium mobilization by FLIPR assay; assay type: functional, cell-based
Procedure, shortened: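 CHO cells stably expressing recombinant human PAC1, plated 24 h before assay, loaded with fluo-4 AM for 60 min at 37 °C in the dark, then rinsed into HBSS for 15 min at 37 °C. EC50 and efficacy came from nonlinear regression; 4-10 independent assays in duplicate.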
Target sequence in this assay (P41586 whole entry): as above

[3] = biological target: T1, Pituitary adenylate cyclase-activating polypeptide type I receptor; experiment: Agonist activity at human recombinant PAC1 receptor expressed in CHO cells assessed as PACAP38-induced calcium mobilization by FLIPR assay relative to PACAP38; assay type: functional, cell-based
Procedure, shortened: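 CHO cells stably expressing recombinant human PAC1, plated 24 h before assay, loaded with fluo-4 AM for 60 min at 37 °C in the dark, then rinsed into HBSS for 15 min at 37 °C. Peptide was added 18 s into a 150 s read (ex 480/em 525 nm), at final concentrations of 1 × 10-12 to 1 × 10^-5 M. Response was normalised to 1 × 10^-5 M PACAP38 on each plate. EC50 and efficacy came from nonlinear regression; 4-10 independent assays in duplicate.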
Target sequence in this assay (P41586 21-468 limits assumed): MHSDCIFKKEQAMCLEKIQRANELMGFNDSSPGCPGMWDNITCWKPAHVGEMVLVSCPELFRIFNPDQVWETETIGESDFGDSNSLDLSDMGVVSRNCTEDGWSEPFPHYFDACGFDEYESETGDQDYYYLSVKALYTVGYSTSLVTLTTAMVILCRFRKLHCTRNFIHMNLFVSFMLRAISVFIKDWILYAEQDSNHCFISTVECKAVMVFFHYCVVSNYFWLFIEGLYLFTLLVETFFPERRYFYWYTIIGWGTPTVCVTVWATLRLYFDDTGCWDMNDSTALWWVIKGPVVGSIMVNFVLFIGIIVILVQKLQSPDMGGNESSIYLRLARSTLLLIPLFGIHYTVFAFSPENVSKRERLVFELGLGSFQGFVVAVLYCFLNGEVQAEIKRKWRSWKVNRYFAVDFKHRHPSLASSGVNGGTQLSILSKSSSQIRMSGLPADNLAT

Row | IC50 [1] [nM] | EC50 [2] [nM] | Emax [3] [%] | Structure (SMILES)
1 | 8.5 | 4.1 | 89.3 | CC[C@H](C)[C@H](NC(=O)CNC(=O)[C@H](CC(=O)O)NC(=O)[C@@H]1CCCN1C(=O)[C@@H](N)Cc1cnc[nH]1)C(=O)N[C@@H](Cc1ccccc1)C(=O)N[C@H](C(=O)N[C@@H](CC(=O)O)C(=O)N[C@@H](CO)C(=O)N[C@@H](Cc1ccc(O)cc1)C(=O)N[C@@H](CO)C(=O)N[C@@H](CCCNC(=N)N)C(=O)N[C@@H](Cc1ccc(O)cc1)C(=O)N[C@@H](CCCNC(=N)N)C(=O)N[C@@H](CCCCN)C(=O)N[C@@H](CCC(N)=O)C(=O)N[C@@H](CCSC)C(=O)N[C@@H](C)C(=O)N[C@H](C(=O)N[C@@H](CCCCN)C(=O)N[C@@H](CCCCN)C(=O)N[C@@H](Cc1ccc(O)cc1)C(=O)N[C@@H](CC(C)C)C(=O)N[C@@H](C)C(=O)N[C@@H](C)C(=O)N[C@H](C(=O)N[C@@H](CC(C)C)C(=O)NCC(=O)N[C@@H](CCCCN)C(=O)N[C@@H](CCCNC(=N)N)C(=O)N[C@@H](Cc1ccc(O)cc1)C(=O)N[C@@H](CCCCN)C(=O)N[C@@H](CCC(N)=O)C(=O)N[C@@H](CCCNC(=N)N)C(=O)N[C@H](C(=O)N[C@@H](CCCCN)C(=O)N[C@@H](CC(N)=O)C(=O)N[C@@H](CCCCN)C(N)=O)C(C)C)C(C)C)C(C)C)[C@@H](C)O
2 | 97.2 | 10000 | 64.1 | CC[C@H](C)[C@H](NC(=O)CNC(=O)[C@H](C)NC(=O)[C@H](CO)NC(=O)[C@@H](N)Cc1cnc[nH]1)C(=O)N[C@@H](Cc1ccccc1)C(=O)N[C@H](C(=O)N[C@@H](CC(=O)O)C(=O)N[C@@H](CO)C(=O)N[C@@H](Cc1ccc(O)cc1)C(=O)N[C@@H](CO)C(=O)N[C@@H](CCCNC(=N)N)C(=O)N[C@@H](Cc1ccc(O)cc1)C(=O)N[C@@H](CCCNC(=N)N)C(=O)N[C@@H](CCCCN)C(=O)N[C@@H](CCC(N)=O)C(=O)N[C@@H](CCSC)C(=O)N[C@@H](C)C(=O)N[C@H](C(=O)N[C@@H](CCCCN)C(=O)N[C@@H](CCCCN)C(=O)N[C@@H](Cc1ccc(O)cc1)C(=O)N[C@@H](CC(C)C)C(=O)N[C@@H](C)C(=O)N[C@@H](C)C(=O)N[C@H](C(=O)N[C@@H](CC(C)C)C(=O)NCC(=O)N[C@@H](CCCCN)C(=O)N[C@@H](CCCNC(=N)N)C(=O)N[C@@H](Cc1ccc(O)cc1)C(=O)N[C@@H](CCCCN)C(=O)N[C@@H](CCC(N)=O)C(=O)N[C@@H](CCCNC(=N)N)C(=O)N[C@H](C(=O)N[C@@H](CCCCN)C(=O)N[C@@H](CC(N)=O)C(=O)N[C@@H](CCCCN)C(N)=O)C(C)C)C(C)C)C(C)C)[C@@H](C)O (H-HSAGIFTDSYSRYRKQMAVKKYLAAVLGKRYKQRVKNK-NH2)
3 | 15.6 | 52.5 | 96.9 | CC[C@H](C)[C@H](NC(=O)CNC(=O)[C@H](CC(=O)O)NC(=O)[C@H](CO)NC(=O)[C@@H](N)Cc1cncn1C)C(=O)N[C@@H](Cc1ccccc1)C(=O)N[C@H](C(=O)N[C@@H](CC(=O)O)C(=O)N[C@@H](CO)C(=O)N[C@@H](Cc1ccc(O)cc1)C(=O)N[C@@H](CO)C(=O)N[C@@H](CCCNC(=N)N)C(=O)N[C@@H](Cc1ccc(O)cc1)C(=O)N[C@@H](CCCNC(=N)N)C(=O)N[C@@H](CCCCN)C(=O)N[C@@H](CCC(N)=O)C(=O)N[C@@H](CCSC)C(=O)N[C@@H](C)C(=O)N[C@H](C(=O)N[C@@H](CCCCN)C(=O)N[C@@H](CCCCN)C(=O)N[C@@H](Cc1ccc(O)cc1)C(=O)N[C@@H](CC(C)C)C(=O)N[C@@H](C)C(=O)N[C@@H](C)C(=O)N[C@H](C(=O)N[C@@H](CC(C)C)C(N)=O)C(C)C)C(C)C)[C@@H](C)O
4 | 9.84 | 7.4 | 90.2 | CC[C@H](C)[C@H](NC(=O)[C@H](C)NC(=O)[C@H](CC(=O)O)NC(=O)[C@H](CO)NC(=O)[C@@H](N)Cc1cnc[nH]1)C(=O)N[C@@H](Cc1ccccc1)C(=O)N[C@H](C(=O)N[C@@H](CC(=O)O)C(=O)N[C@@H](CO)C(=O)N[C@@H](Cc1ccc(O)cc1)C(=O)N[C@@H](CO)C(=O)N[C@@H](CCCNC(=N)N)C(=O)N[C@@H](Cc1ccc(O)cc1)C(=O)N[C@@H](CCCNC(=N)N)C(=O)N[C@@H](CCCCN)C(=O)N[C@@H](CCC(N)=O)C(=O)N[C@@H](CCSC)C(=O)N[C@@H](C)C(=O)N[C@H](C(=O)N[C@@H](CCCCN)C(=O)N[C@@H](CCCCN)C(=O)N[C@@H](Cc1ccc(O)cc1)C(=O)N[C@@H](CC(C)C)C(=O)N[C@@H](C)C(=O)N[C@@H](C)C(=O)N[C@H](C(=O)N[C@@H](CC(C)C)C(=O)NCC(=O)N[C@@H](CCCCN)C(=O)N[C@@H](CCCNC(=N)N)C(=O)N[C@@H](Cc1ccc(O)cc1)C(=O)N[C@@H](CCCCN)C(=O)N[C@@H](CCC(N)=O)C(=O)N[C@@H](CCCNC(=N)N)C(=O)N[C@H](C(=O)N[C@@H](CCCCN)C(=O)N[C@@H](CC(N)=O)C(=O)N[C@@H](CCCCN)C(N)=O)C(C)C)C(C)C)C(C)C)[C@@H](C)O (H-HSDAIFTDSYSRYRKQMAVKKYLAAVLGKRYKQRVKNK-NH2)
5 | 5 | 1.4 | 106 | CC[C@H](C)[C@H](NC(=O)CNC(=O)[C@H](CC(=O)O)NC(=O)[C@H](CO)NC(=O)[C@@H](N)Cc1cnc[nH]1)C(=O)N[C@@H](Cc1cccc2ccccc12)C(=O)N[C@H](C(=O)N[C@@H](CC(=O)O)C(=O)N[C@@H](CO)C(=O)N[C@@H](Cc1ccc(O)cc1)C(=O)N[C@@H](CO)C(=O)N[C@@H](CCCNC(=N)N)C(=O)N[C@@H](Cc1ccc(O)cc1)C(=O)N[C@@H](CCCNC(=N)N)C(=O)N[C@@H](CCCCN)C(=O)N[C@@H](CCC(N)=O)C(=O)N[C@@H](CCSC)C(=O)N[C@@H](C)C(=O)N[C@H](C(=O)N[C@@H](CCCCN)C(=O)N[C@@H](CCCCN)C(=O)N[C@@H](Cc1ccc(O)cc1)C(=O)N[C@@H](CC(C)C)C(=O)N[C@@H](C)C(=O)N[C@@H](C)C(=O)N[C@H](C(=O)N[C@@H](CC(C)C)C(=O)NCC(=O)N[C@@H](CCCCN)C(=O)N[C@@H](CCCNC(=N)N)C(=O)N[C@@H](Cc1ccc(O)cc1)C(=O)N[C@@H](CCCCN)C(=O)N[C@@H](CCC(N)=O)C(=O)N[C@@H](CCCNC(=N)N)C(=O)N[C@H](C(=O)N[C@@H](CCCCN)C(=O)N[C@@H](CC(N)=O)C(=O)N[C@@H](CCCCN)C(N)=O)C(C)C)C(C)C)C(C)C)[C@@H](C)O (H-HSDGI[1Nal]TDSYSRYRKQMAVKKYLAAVLGKRYKQRVKNK-NH2)
6 | 8.6 | 0.7 | 94 | CC[C@H](C)[C@H](NC(=O)CNC(=O)[C@H](CC(=O)O)NC(=O)[C@@H]1C[C@@H](O)CN1C(=O)[C@@H](N)Cc1cnc[nH]1)C(=O)N[C@@H](Cc1ccccc1)C(=O)N[C@H](C(=O)N[C@@H](CC(=O)O)C(=O)N[C@@H](CO)C(=O)N[C@@H](Cc1ccc(O)cc1)C(=O)N[C@@H](CO)C(=O)N[C@@H](CCCNC(=N)N)C(=O)N[C@@H](Cc1ccc(O)cc1)C(=O)N[C@@H](CCCNC(=N)N)C(=O)N[C@@H](CCCCN)C(=O)N[C@@H](CCC(N)=O)C(=O)N[C@@H](CCSC)C(=O)N[C@@H](C)C(=O)N[C@H](C(=O)N[C@@H](CCCCN)C(=O)N[C@@H](CCCCN)C(=O)N[C@@H](Cc1ccc(O)cc1)C(=O)N[C@@H](CC(C)C)C(=O)N[C@@H](C)C(=O)N[C@@H](C)C(=O)N[C@H](C(=O)N[C@@H](CC(C)C)C(=O)NCC(=O)N[C@@H](CCCCN)C(=O)N[C@@H](CCCNC(=N)N)C(=O)N[C@@H](Cc1ccc(O)cc1)C(=O)N[C@@H](CCCCN)C(=O)N[C@@H](CCC(N)=O)C(=O)N[C@@H](CCCNC(=N)N)C(=O)N[C@H](C(=O)N[C@@H](CCCCN)C(=O)N[C@@H](CC(N)=O)C(=O)N[C@@H](CCCCN)C(N)=O)C(C)C)C(C)C)C(C)C)[C@@H](C)O (H-H[Hyp]DGIFTDSYSRYRKQMAVKKYLAAVLGKRYKQRVKNK-NH2)
7 | 5.4 | 1.1 | 105 | CC[C@H](C)[C@H](NC(=O)CNC(=O)[C@H](CC(=O)O)NC(=O)[C@H](CO)NC(=O)[C@@H](N)Cc1cnc[nH]1)C(=O)N[C@@H](Cc1ccc(-c2ccccc2)cc1)C(=O)N[C@H](C(=O)N[C@@H](CC(=O)O)C(=O)N[C@@H](CO)C(=O)N[C@@H](Cc1ccc(O)cc1)C(=O)N[C@@H](CO)C(=O)N[C@@H](CCCNC(=N)N)C(=O)N[C@@H](Cc1ccc(O)cc1)C(=O)N[C@@H](CCCNC(=N)N)C(=O)N[C@@H](CCCCN)C(=O)N[C@@H](CCC(N)=O)C(=O)N[C@@H](CCSC)C(=O)N[C@@H](C)C(=O)N[C@H](C(=O)N[C@@H](CCCCN)C(=O)N[C@@H](CCCCN)C(=O)N[C@@H](Cc1ccc(O)cc1)C(=O)N[C@@H](CC(C)C)C(=O)N[C@@H](C)C(=O)N[C@@H](C)C(=O)N[C@H](C(=O)N[C@@H](CC(C)C)C(=O)NCC(=O)N[C@@H](CCCCN)C(=O)N[C@@H](CCCNC(=N)N)C(=O)N[C@@H](Cc1ccc(O)cc1)C(=O)N[C@@H](CCCCN)C(=O)N[C@@H](CCC(N)=O)C(=O)N[C@@H](CCCNC(=N)N)C(=O)N[C@H](C(=O)N[C@@H](CCCCN)C(=O)N[C@@H](CC(N)=O)C(=O)N[C@@H](CCCCN)C(N)=O)C(C)C)C(C)C)C(C)C)[C@@H](C)O (H-HSDGI[Bip]TDSYSRYRKQMAVKKYLAAVLGKRYKQRVKNK-NH2)
